Publication PMC7032146 (Asian Journal of Pharmaceutical Sciences, 2018)

Tests used:
[1] = system: L929 cells; assay: Cellular uptake of NR-loaded micelles; format: cell-based
In short: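 L929 cells (CD44-negative) grown 24 h in DMEM with 10% FBS, then medium replaced with free fluorescent marker NR or micelles loaded with NR at 0.2% drug loading. Incubated at 37 °C for 1, 4 and 8 h, washed thrice with PBS, and viewed by fluorescent inverted microscope. For flow cytometry at 1 and 4 h, cells were PBS-washed, trypsinised, resuspended in PBS, and read at 560/620 nm.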

[2] = system: B16F10 cells; assay: Cellular uptake of NR-loaded micelles; format: cell-based; settings: B16F10, flow cytometry, 1 h and 4 h

## CCN(CC)c1ccc2nc3c4ccccc4c(=O)cc-3oc2c1 [free NR, nile red]
[1]; L929 (CD44-negative), fluorescent inverted microscope
  Fluorescence intensity of NR (cellular uptake): highest
[1]; L929, flow cytometry, 1 h and 4 h
  Fluorescence intensity of NR (cellular uptake): highest
[2]
  Intracellular NR concentrations, order: HA-SS-ATRA21/NR micelles > HA-ATRA20/NR micelles > free NR > HA-SS-ATRA21/NR micelles treated with free-HA
